The values below come from ChEMBL document CHEMBL4715860 (J Med Chem, 2020).

Data set [1] deals with Phosphatidylinositol 4,5-bisphosphate 3-kinase catalytic subunit beta isoform (Homo sapiens, UniProt P42338). Kind of data set: Binding affinity to wild-type human partial length PIK3CB (P118 to S1070 residues) expressed in HEK293 cells measured after 1 hr by Kinomescan method. The format is cell-based. The method, boiled down: (§1)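 Compound given as an 11-point threefold series from 30 μM, in technical duplicate. Kd from a Hill fit with slope fixed at −1.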
Chain of Phosphatidylinositol 4,5-bisphosphate 3-kinase catalytic subunit beta isoform (P42338 whole entry, the tested form may be a part, canonical isoform): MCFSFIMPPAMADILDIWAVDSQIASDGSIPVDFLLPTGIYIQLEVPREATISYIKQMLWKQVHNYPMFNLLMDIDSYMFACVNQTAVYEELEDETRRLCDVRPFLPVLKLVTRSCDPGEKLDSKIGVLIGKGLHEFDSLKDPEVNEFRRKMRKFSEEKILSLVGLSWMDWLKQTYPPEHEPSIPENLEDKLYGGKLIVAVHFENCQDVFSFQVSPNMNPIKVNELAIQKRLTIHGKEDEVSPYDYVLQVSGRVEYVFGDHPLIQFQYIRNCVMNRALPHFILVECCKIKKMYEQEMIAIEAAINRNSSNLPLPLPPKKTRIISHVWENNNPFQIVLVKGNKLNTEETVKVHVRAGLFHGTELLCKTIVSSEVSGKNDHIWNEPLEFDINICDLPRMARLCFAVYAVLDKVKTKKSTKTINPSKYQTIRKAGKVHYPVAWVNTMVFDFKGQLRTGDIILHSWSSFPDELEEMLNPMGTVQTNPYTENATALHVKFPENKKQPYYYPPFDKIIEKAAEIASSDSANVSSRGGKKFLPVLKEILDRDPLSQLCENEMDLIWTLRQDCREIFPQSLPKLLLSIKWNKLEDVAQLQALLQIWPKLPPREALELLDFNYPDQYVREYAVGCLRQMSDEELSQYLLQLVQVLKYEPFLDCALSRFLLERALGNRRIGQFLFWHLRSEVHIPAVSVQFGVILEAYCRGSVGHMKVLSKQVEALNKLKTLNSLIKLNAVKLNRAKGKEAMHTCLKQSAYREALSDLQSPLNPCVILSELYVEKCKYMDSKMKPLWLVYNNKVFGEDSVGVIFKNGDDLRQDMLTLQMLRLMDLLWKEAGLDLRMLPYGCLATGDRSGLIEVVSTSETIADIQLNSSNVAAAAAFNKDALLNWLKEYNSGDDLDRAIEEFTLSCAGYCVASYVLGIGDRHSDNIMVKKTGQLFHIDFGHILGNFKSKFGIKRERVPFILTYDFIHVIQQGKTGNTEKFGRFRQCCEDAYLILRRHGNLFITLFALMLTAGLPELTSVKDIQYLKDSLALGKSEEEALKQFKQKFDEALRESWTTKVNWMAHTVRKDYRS

Data set [2] can be described thus: Substrate activity at human P-glycoprotein stably expressed in MDCK cells at 1 uM measured after 5 to 20 mins by UPLC-MS/MS analysis. The conditions noted are these: time 5-20 min. It counts as ADME, cell-based. A digest of the protocol: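 CRISPR canine-MDR1-knockout MDCKII cells stably expressing human MDR1, with the knockout parent line as control. Cells grown 5 days on TransWell filters and preincubated in HBSS 30 min at 37 °C. Compound at 1 μM added apical or basolateral. Receiver sampled at 5, 10 and 20 min; UPLC-MS/MS.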

The target of the next data set is T1, CYP1A2 (Homo sapiens, UniProt P05177).
T1 sequence (P05177 whole entry): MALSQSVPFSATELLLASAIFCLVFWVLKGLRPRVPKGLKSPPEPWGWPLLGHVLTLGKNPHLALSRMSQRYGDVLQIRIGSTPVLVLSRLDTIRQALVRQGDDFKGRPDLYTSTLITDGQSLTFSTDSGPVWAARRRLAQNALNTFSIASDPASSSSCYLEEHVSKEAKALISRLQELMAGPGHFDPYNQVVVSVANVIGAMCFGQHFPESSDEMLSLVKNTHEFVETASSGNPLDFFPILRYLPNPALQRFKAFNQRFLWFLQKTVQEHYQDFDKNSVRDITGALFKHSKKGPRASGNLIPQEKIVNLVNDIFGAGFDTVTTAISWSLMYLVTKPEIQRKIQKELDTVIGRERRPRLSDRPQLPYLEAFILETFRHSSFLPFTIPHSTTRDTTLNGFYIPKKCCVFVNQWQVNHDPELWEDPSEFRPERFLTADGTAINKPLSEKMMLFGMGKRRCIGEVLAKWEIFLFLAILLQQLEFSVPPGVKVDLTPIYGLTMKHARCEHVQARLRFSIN
Kind of data set: Drug metabolism assessed as human recombinant CYP1A2 expressed in baculovirus infected insect cells-mediated metabolism by measuring parent compound remaining at 1 uM incubated for 60 mins in presence of NADPH regenerating system by UHPLC based LC-MS analysis. The format is ADME. The settings on record: read-out: Stabilty.

Data set [3] concerns the target Phosphatidylinositol 4,5-bisphosphate 3-kinase catalytic subunit alpha isoform (Homo sapiens, UniProt P42336). In words: Binding affinity to wild-type human partial length PIK3CA (R108 to N1068 residues) expressed in HEK293 cells measured after 1 hr by Kinomescan method. It counts as cell-based. The method, boiled down: as §1
Data set [4] deals with Phosphatidylinositol 4-kinase beta (Homo sapiens, UniProt Q9UBF8). In words: Binding affinity to wild-type human full length PIK4CB (M1 to M828 residues) expressed in HEK293 cells measured after 1 hr by Kinomescan method. The format is cell-based. The method, boiled down:
as §1

Data set [5] concerns the target T2, Phosphatidylinositol 4,5-bisphosphate 3-kinase catalytic subunit delta isoform (Homo sapiens, UniProt O00329).
T2 sequence (O00329 whole entry): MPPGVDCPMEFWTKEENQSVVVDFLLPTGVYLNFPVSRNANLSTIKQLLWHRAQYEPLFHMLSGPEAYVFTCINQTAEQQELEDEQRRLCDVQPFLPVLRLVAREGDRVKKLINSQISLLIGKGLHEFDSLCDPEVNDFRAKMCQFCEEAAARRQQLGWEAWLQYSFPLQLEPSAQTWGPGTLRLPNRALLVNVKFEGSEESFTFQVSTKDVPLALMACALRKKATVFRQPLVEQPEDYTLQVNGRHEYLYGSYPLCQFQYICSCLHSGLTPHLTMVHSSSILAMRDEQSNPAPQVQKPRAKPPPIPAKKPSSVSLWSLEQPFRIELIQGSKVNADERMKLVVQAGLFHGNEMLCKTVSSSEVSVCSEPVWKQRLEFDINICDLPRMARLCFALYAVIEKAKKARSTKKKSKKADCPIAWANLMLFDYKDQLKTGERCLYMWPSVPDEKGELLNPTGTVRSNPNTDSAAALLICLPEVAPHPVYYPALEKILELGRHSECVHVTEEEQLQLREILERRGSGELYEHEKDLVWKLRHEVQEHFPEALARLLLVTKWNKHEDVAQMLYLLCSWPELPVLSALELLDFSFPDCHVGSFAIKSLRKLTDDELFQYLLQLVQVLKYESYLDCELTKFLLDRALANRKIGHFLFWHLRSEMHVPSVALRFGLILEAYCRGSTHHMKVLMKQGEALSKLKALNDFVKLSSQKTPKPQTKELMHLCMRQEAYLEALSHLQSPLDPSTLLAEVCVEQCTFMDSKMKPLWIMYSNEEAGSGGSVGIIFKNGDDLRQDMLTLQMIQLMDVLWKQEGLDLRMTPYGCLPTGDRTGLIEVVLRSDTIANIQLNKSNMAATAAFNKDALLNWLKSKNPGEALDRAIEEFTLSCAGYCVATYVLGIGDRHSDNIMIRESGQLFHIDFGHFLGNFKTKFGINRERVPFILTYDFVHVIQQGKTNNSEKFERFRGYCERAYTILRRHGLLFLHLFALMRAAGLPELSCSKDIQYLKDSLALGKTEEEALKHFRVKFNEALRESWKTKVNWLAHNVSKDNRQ
Kind of data set: Binding affinity to wild-type human partial length PIK3CD (R108 to Q1044 residues) expressed in HEK293 cells measured after 1 hr by Kinomescan method. The format is cell-based. The method, boiled down:
as §1

The target of data set [6] is Phosphatidylinositol 4,5-bisphosphate 3-kinase catalytic subunit gamma isoform (Homo sapiens, UniProt P48736). Kind of data set: Binding affinity to wild-type human partial length PIK3CG (S144 to A1102 residues) expressed in HEK293 cells measured after 1 hr by Kinomescan method. The format is cell-based. A digest of the protocol: as §1
Chain of Phosphatidylinositol 4,5-bisphosphate 3-kinase catalytic subunit gamma isoform (P48736 whole entry, the tested form may be a part, canonical isoform): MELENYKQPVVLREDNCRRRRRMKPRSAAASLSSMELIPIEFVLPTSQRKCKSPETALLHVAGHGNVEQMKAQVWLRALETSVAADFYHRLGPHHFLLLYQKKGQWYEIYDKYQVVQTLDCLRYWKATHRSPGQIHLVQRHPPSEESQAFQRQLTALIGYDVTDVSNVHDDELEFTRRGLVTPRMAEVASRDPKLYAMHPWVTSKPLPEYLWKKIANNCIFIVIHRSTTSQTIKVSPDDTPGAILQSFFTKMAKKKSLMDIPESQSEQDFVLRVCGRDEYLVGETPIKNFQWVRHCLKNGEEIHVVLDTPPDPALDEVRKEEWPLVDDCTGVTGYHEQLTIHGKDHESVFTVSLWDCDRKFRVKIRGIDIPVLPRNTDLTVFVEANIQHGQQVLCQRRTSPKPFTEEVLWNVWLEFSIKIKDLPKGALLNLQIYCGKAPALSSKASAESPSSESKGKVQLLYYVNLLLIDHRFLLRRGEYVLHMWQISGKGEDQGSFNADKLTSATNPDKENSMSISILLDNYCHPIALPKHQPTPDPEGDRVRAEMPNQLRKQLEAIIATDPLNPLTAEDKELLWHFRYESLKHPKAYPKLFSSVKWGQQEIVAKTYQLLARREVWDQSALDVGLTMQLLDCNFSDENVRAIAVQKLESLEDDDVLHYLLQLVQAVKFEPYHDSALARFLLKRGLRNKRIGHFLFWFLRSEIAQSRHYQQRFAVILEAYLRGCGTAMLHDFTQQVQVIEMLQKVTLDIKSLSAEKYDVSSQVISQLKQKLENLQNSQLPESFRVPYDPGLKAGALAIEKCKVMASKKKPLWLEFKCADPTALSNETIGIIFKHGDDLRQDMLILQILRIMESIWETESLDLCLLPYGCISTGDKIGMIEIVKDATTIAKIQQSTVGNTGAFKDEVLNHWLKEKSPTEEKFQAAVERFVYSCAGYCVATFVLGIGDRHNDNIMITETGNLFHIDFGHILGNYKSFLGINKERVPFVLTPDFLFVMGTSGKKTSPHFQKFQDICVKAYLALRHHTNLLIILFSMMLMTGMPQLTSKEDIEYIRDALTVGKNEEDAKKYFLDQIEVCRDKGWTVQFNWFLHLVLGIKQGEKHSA
Data set [7] deals with Serine/threonine-protein kinase mTOR (Homo sapiens, UniProt P42345). Kind of data set: Binding affinity to wild-type human partial length MTOR (L1382 to W2549 residues) expressed in HEK293 cells measured after 1 hr by Kinomescan method. The format is cell-based. The method, boiled down: as §1
Data set [8] has as its target PI3-kinase p110-alpha/p85-alpha (Homo sapiens, UniProt P42336). Kind of data set: Inhibition of alexa fluor 647-labeled kinase tracer 314 binding to recombinant human N-terminal His-tagged p110alpha/p85alpha expressed in baculovirus expression system measured after 60 mins by LanthaScreen TR-FRET assay relative to control. Background: TR-FRET usually uses a lanthanide donor and a delayed reading to cut background.

A short description of data set [9]: Inhibition of mTOR2 in human A2058 cells assessed as reduction in PKB/Akt phosphorylation at Ser473 incubated for 1 hr by Western blot analysis. The format is cell-based. The conditions noted are these: A2058, 1 h. A digest of the protocol: (§2)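 A2058 cells grown 24 h at 37 °C, then exposed to inhibitor or DMSO for 1 h. Cells were PFA-fixed and stained for pPKB Ser473 or pS6 Ser235/236 by in-cell western with IR-dye secondary antibodies. Signal normalized to tubulin and to DMSO. IC50 from a 7-point (triplicate) or 11-point (duplicate) 1:2 series.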
In general terms: In western blotting, separated proteins are transferred to a membrane and probed.

A short description of data set [10]: Inhibition of mTORC1 in human A2058 cells assessed as reduction in RPS6 phosphorylation at S235/236 residue incubated for 1 hrs by Western blot analysis. It counts as cell-based. The conditions noted are these: A2058, 1 h. The method, boiled down:
as §2

Chain of PI3-kinase p110-alpha/p85-alpha (P27986 whole entry): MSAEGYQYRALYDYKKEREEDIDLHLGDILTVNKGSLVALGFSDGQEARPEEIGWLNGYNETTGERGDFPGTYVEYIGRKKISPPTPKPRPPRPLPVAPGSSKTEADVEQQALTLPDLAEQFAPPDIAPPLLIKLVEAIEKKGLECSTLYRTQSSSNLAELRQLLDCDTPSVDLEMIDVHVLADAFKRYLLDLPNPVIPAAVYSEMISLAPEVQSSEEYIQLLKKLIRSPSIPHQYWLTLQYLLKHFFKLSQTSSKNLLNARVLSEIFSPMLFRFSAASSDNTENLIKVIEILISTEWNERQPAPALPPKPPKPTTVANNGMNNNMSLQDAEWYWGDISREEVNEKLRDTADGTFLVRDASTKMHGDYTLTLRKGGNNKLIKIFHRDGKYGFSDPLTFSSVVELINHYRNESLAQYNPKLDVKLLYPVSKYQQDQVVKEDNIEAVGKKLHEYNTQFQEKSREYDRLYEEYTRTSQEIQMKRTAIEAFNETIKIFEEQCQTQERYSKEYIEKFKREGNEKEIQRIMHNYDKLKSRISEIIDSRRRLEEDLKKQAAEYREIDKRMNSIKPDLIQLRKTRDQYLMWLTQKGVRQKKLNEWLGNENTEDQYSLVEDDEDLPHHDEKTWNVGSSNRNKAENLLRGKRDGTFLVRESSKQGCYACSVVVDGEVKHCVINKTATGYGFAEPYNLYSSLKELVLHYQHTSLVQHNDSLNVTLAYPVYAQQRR
Chain of PI3-kinase p110-alpha/p85-alpha (P42336 whole entry): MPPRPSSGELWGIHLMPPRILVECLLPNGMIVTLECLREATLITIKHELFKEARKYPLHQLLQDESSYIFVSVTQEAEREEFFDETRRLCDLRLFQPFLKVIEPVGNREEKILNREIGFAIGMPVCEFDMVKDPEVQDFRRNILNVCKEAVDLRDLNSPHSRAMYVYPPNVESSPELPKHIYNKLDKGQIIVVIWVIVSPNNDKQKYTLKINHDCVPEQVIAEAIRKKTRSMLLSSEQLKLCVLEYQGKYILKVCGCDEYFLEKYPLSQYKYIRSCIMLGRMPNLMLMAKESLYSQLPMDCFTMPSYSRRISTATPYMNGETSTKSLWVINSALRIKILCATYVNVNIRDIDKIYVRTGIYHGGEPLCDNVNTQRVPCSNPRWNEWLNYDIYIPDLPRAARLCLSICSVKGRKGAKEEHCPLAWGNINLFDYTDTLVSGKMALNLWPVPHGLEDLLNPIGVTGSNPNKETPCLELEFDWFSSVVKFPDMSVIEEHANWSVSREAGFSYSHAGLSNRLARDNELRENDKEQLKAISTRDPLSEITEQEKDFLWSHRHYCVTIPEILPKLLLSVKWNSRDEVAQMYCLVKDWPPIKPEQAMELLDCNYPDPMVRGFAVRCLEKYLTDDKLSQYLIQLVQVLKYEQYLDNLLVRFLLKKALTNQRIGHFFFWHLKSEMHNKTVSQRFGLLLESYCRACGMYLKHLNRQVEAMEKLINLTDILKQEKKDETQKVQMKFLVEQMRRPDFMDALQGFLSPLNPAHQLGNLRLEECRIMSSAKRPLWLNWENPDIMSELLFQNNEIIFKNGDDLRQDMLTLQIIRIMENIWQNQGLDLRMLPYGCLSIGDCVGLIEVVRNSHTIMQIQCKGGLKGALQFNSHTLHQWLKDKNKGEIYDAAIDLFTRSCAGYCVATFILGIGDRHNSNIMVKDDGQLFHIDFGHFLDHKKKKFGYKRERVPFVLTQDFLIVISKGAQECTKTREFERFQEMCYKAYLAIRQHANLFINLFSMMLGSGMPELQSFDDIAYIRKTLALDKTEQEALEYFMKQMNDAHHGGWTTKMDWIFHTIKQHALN
Chain of Phosphatidylinositol 4,5-bisphosphate 3-kinase catalytic subunit alpha isoform (P42336 whole entry, the tested form may be a part, canonical isoform): as the sequence (P42336 whole entry) above
Chain of Phosphatidylinositol 4-kinase beta (Q9UBF8 whole entry, the tested form may be a part): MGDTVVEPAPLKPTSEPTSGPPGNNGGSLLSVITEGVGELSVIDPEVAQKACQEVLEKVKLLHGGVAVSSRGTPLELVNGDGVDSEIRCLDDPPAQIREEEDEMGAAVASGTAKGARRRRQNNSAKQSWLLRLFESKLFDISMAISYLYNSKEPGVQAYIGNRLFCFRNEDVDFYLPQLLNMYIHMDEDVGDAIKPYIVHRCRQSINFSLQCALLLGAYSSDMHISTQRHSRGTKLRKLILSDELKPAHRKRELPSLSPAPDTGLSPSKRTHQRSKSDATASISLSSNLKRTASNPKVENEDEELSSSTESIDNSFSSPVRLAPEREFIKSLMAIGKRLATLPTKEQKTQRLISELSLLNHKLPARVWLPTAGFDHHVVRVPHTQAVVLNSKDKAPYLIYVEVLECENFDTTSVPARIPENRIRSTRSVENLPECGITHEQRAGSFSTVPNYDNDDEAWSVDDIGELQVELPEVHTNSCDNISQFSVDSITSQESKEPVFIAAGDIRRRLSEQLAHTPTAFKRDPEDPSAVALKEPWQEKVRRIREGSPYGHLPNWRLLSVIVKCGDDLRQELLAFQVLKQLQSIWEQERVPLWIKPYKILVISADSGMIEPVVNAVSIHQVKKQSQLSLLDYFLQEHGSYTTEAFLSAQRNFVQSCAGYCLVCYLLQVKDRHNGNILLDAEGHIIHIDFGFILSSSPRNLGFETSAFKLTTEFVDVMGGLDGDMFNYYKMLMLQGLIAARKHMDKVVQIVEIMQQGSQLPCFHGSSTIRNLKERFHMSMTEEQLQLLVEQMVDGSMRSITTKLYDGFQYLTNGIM

A word on the Kd: it is the equilibrium constant for the complex coming apart. Low readings indicate a tighter complex, high ones a looser complex. In general, Ki refers to the equilibrium dissociation constant of an inhibitor or competing ligand from its target. A word on the IC50: it is the concentration needed to halve the response being measured. `C[C@@H]1COCCN1c1nc(-c2cnc(N)cc2C(F)F)nc(N2[C@H](C)COC[C@@H]2C)n1`: the dissociation constant Kd in [1] was 1450 nM; in data set [3], 110 nM; in data set [4], over 30 µM; in data set [5], 3500 nM; in data set [6], 1350 nM; in data set [7] it was 0.67 nM. In data set [2], the Activity result was “Not Active”. Further, the remaining at 1 h, 1 µM on CYP1A2 was 98.5%. The inhibition constant Ki in data set [8] was 287 nM. For the same molecule, the IC50 in data set [9] is 96 nM; in data set [10], 71 nM.
As for `C[C@@H]1COCCN1c1nc(-c2cnc(N)cc2C(F)F)nc(N2CCOCC2(C)C)n1`, the dissociation constant Kd in [1] is 1350 nM; in [3], 81 nM; in [4], over 30 µM; in data set [5], 2450 nM; in data set [6], 595 nM; in [7] it was 0.88 nM. Besides, in data set [2], the Activity result is “Not Active”. Besides, on CYP1A2, the remaining at 1 h, 1 µM came out at 101%. The Ki in [8] was found to be 469 nM. In addition, the half-maximal inhibitory concentration (IC50) in data set [9] is 191 nM; in [10], 61 nM.
